According to ChEMBL document CHEMBL1126647, “Fluorine-18-labeled progestin ketals: synthesis and target tissue uptake selectivity of potential imaging agents for receptor-positive breast tumors” (J Med Chem, 1993):

Experiments:
[1] = target: T1, Mineralocorticoid receptor (Rattus norvegicus) (UniProt P22199); assay: Relative binding affinity (RBA) for mineralocorticoid receptor compared to aldosterone
T1 sequence (whole entry): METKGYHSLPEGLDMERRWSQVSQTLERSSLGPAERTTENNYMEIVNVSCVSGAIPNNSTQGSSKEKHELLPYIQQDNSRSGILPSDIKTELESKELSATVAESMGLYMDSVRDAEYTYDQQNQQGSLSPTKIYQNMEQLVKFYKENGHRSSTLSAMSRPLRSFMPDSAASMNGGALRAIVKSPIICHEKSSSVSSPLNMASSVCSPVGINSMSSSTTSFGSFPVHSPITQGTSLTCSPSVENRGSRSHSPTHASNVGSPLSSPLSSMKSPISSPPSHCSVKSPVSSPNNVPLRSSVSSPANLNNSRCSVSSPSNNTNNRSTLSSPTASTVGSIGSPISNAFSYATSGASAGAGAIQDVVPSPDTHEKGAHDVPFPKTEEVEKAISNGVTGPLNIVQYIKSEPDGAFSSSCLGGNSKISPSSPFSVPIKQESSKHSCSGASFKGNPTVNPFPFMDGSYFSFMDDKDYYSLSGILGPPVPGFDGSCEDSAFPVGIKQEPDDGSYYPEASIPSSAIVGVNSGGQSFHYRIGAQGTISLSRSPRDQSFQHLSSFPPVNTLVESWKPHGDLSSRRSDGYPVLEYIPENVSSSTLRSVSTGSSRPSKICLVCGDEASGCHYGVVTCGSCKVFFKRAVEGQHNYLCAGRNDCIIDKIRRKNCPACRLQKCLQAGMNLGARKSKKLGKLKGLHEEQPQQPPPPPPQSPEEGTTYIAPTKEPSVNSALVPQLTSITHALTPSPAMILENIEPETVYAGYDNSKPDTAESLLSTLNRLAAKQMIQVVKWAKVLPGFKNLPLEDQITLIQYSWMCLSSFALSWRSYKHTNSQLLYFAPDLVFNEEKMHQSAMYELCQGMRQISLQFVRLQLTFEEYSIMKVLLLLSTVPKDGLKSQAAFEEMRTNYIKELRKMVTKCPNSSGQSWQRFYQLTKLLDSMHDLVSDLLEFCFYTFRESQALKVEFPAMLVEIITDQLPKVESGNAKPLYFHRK

[2] = target: T2, Progesterone receptor (Rattus norvegicus) (UniProt Q63449); assay: Tissue distribution in uterus/blood 1 hr after [18F]4 injection into estrogen-primed immature rats co-injected with uterine uptake blocker (ORG 2058); type: functional, tissue-based
T2 sequence (whole entry): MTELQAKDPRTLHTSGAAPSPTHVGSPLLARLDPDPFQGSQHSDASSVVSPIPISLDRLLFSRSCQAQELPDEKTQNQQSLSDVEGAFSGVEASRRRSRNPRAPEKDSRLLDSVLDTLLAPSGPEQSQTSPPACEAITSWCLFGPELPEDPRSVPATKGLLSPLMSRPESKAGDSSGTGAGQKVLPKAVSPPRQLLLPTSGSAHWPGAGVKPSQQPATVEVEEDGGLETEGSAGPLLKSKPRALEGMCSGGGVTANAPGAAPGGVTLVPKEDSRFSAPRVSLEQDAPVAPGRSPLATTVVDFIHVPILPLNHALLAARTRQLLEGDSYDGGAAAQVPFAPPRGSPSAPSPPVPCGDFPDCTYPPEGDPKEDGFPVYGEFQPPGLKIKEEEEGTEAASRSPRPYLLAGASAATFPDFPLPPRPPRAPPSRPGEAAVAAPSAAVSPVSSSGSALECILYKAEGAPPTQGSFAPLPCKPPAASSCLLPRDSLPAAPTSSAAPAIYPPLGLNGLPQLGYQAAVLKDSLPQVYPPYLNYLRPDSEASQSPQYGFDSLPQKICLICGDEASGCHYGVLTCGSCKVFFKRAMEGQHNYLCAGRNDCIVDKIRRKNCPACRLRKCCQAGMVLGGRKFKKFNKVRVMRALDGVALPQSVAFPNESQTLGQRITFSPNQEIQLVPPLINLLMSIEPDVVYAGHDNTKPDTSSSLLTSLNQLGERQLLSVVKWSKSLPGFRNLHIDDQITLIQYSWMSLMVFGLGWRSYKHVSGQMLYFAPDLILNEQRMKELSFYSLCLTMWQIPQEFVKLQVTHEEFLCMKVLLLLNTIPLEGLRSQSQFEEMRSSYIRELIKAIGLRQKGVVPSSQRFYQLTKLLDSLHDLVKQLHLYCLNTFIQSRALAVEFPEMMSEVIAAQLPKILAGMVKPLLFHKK
Procedure, shortened: (§1)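 Blocking group: estrogen-primed immature female Sprague-Dawley rats (estradiol 5 μg s.c. ×2 days, used 24 h later). ORG 2058 18 μg was co-injected with the tracer dose iv via tail vein, 0.2 mL injection volume in 10% ethanol/saline. Killed 1 h later; tissues weighed and gamma-counted. Results as %ID/g or ratios, mean ± SD, n = 5.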

[3] = target: T2, Progesterone receptor (Rattus norvegicus); assay: Tissue distribution in uterus/blood 1 hr after [18F]4 injection into estrogen-primed immature rats at low dose; type: functional, tissue-based
Procedure, shortened: (§2)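 Estrogen-primed immature female Sprague-Dawley rats (estradiol 5 μg s.c. daily ×2, used 24 h later) were given a reduced tracer dose of 30 μCi in 0.04 mL 10% ethanol/saline, tail vein iv, under ether. Decapitated at 1 h; organs weighed and gamma-counted. Results as %ID/g or uterus/tissue ratio, mean ± SD, n = 5.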

[4] = target: T2, Progesterone receptor (Rattus norvegicus); assay: Tissue distribution in uterus/muscle 1 hr after [18F]4 injection into estrogen-primed immature rats co-injected ORG 2058 (uterine uptake blocker); type: functional, tissue-based; procedure, shortened: as §1
[5] = target: T2, Progesterone receptor (Rattus norvegicus); assay: Tissue distribution in uterus 1 hr after [18F]4 injection into estrogen-primed immature rats at low dose; type: functional, tissue-based; procedure, shortened: as §2
[6] = target: T2, Progesterone receptor (Rattus norvegicus); assay: Tissue distribution in blood 3 hr after [18F]-4 injection into estrogen-primed immature rats; type: functional, tissue-based
Procedure, shortened: (§3)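 Immature female Sprague-Dawley rats, estradiol-primed (5 μg s.c. in 20% ethanol/sunflower oil, two successive days, used 24 h later). Tracer (30 Ci/mmol) in 10% ethanol/saline was injected iv into the tail vein under ether anesthesia. Animals were decapitated 3 h postinjection; organs weighed and gamma-counted. %ID/g, mean ± SD, n = 5.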

[7] = target: T2, Progesterone receptor (Rattus norvegicus); assay: Tissue distribution in fat 1 hr after [18F]4 injection into estrogen-primed immature rats at low dose; type: functional, tissue-based; settings: Adipose tissue; procedure, shortened: as §2
[8] = target: T2, Progesterone receptor (Rattus norvegicus); assay: Tissue distribution in kidney 3 hr after [18F]4 injection into estrogen-primed immature rats; type: functional, tissue-based; procedure, shortened: as §3
[9] = target: T2, Progesterone receptor (Rattus norvegicus); assay: Tissue distribution in lung 3 hr after [18F]4 injection into estrogen-primed immature rats; type: functional, tissue-based; procedure, shortened: as §3
[10] = target: T2, Progesterone receptor (Rattus norvegicus); assay: Tissue distribution in muscle 1 hr after [18F]4 injection into estrogen-primed immature rats co-injected with uterine uptake blocker (ORG2058); type: functional, tissue-based; procedure, shortened: as §1
[11] = target: T2, Progesterone receptor (Rattus norvegicus); assay: Tissue distribution in ovaries 1 hr after [18F]4 injection into estrogen-primed immature rats at normal dose; type: functional, tissue-based; settings: Female gonad
Procedure, shortened: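 Female Sprague-Dawley rats, 23 days old, primed with estradiol 5 μg s.c. in 20% ethanol/sunflower oil on two days and used 24 h later. Under ether, they received 51 μCi tracer (30 Ci/mmol) iv via the tail vein in 0.1 mL 10% ethanol/saline. Killed by decapitation at 1 h; tissues weighed and gamma-counted. Results as %ID/g or tissue ratios, mean ± SD, n = 5.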

[12] = target: T2, Progesterone receptor (Rattus norvegicus); assay: Tissue distribution in fat 1 hr after [18F]4 injection into estrogen-primed immature rats co-injected with uterine uptake blocker (ORG 2058); type: functional, tissue-based; settings: Adipose tissue; procedure, shortened: as §1

Compound | relative binding affinity (RBA) [1] | uterus/blood ratio [2] | uterus/blood ratio [3] | uterus/muscle ratio [4] | Injected dose/g [5] | Injected dose/g [6] | Injected dose/g [7] | Injected dose/g [8] | Injected dose/g [9] | Injected dose/g [10] | Injected dose/g [11] | Injected dose/g [12]
C[C@@]1(c2ccc(F)cc2)O[C@@H]2CC3C4CCC5=CC(=O)CC[C@@H]5C4CC[C@]3(C)[C@]2(C(=O)CO)O1 (some centres undefined) | 140 | 3.69 | 14.5 | 2.42 | 4.06% | 0.1% | 3.78% | 0.45% | 0.22% | 0.35% | 2.8% | 2.76%
CC(=O)[C@@]12O[C@](C)(c3ccc(F)cc3)O[C@@H]1CC1C3CCC4=CC(=O)CC[C@]4(C)C3CC[C@@]12C (some centres undefined) | 6 | 3.06 | 6.34 | 1.69 | 3.3% | 0.28% | 5.39% | 1.47% | 0.91% | 0.76% | 3.93% | 3.77%
